Measurements from ChEMBL document CHEMBL1629654, “Breakthrough Aspergillus fumigatus and Candida albicans double infection during caspofungin treatment: laboratory characteristics and implication for susceptibility testing” (2009).
≈ marks a conversion by molar mass, not a printed value. Calls of active or inactive are those of the source. No cut-off for these calls is given here.

What was measured:
Clavispora lusitaniae [1] = experiment: Antimicrobial activity against Candida lusitaniae after 48 hrs
Candida albicans [2] = experiment: Antimicrobial activity against Candida albicans isolate R after 48 hrs by EUCAST microdilution method; type: functional
Procedure, shortened: (§1)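 EUCAST broth microdilution, plates read spectrophotometrically at 490 nm. MIC is the lowest dilution giving 50% growth inhibition. C. krusei […] control included in each run.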

Candida albicans [3] = experiment: Antimicrobial activity against Candida albicans isolate S at 25 ug/ml grown on Muller-Hinton agar medium after 48 hrs by disk diffusion method; type: functional
Procedure, shortened: (§2)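 Disk diffusion on 90-mm RPMI 1640 with 2% glucose agar or on Mueller-Hinton agar. Plates were swabbed in three directions with a yeast suspension of 1–5 × 10^6 cells/ml. Paper disks (6 mm) held 1, 5 or 25 µg drug. Zone diameters were read at 24 and 48 h; values are means of two experiments.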

Candida albicans [4] = experiment: Antimicrobial activity against Candida albicans isolate R at 5 ug/ml grown on Muller-Hinton agar medium after 48 hrs by disk diffusion method; type: functional
Procedure, shortened: as §2

Candida albicans [5] = experiment: Antimicrobial activity against Candida albicans isolate S at 5 ug/ml grown on RPMI 1640 medium after 24 hrs by disk diffusion method; type: functional
Procedure, shortened: as §2

Candida albicans [6] = experiment: Antimicrobial activity against Candida albicans obtained from tracheal suction of patient 5 days after admission by EUCAST microdilution method; type: functional; details: Trachea, 120 h
Procedure, shortened: as §1

Candida albicans [7] = experiment: Antimicrobial activity against Candida albicans isolate C after 48 hrs by microdilution method; type: functional
Procedure, shortened: (§3)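 Broth microdilution in microtiter plates, read spectrophotometrically at 490 nm. MIC taken as the lowest drug dilution giving 50% growth inhibition. C. krusei […] run as control in each run. Read at 24 h and 48 h; trailing growth noted at 48 h.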

Candida albicans [8] = experiment: Antimicrobial activity against Candida albicans obtained from urine of patient 21 days after admission by EUCAST microdilution method; type: functional; details: 504 h
Procedure, shortened: as §1

Clavispora lusitaniae [9] = experiment: Antimicrobial activity against Candida lusitaniae after 48 hrs by 50% endpoint M27-A2 method; type: functional
Clavispora lusitaniae [10] = experiment: Antimicrobial activity against Candida lusitaniae after 48 hrs by 80% endpoint M27-A method
[11] = system: Meyerozyma guilliermondii; experiment: Antimicrobial activity against Candida guilliermondii after 24 hrs by M27-A3 method; type: functional
Candida albicans [12] = experiment: Antimicrobial activity against Candida albicans after 48 hrs by Etest; type: functional
Kluyveromyces marxianus = experiment: Antimicrobial activity against Candida kefyr after 24 hrs by M27-A3 method; type: functional
Candida albicans [13] = experiment: Antimicrobial activity against Candida albicans isolate R at 1 ug/ml grown on RPMI 1640 medium after 48 hrs by disk diffusion method; type: functional
Procedure, shortened: as §2

Candida albicans [14] = experiment: Antimicrobial activity against Candida albicans isolate R at 2 ug/ml after 48 hrs by agar dilution method; type: functional, organism-based
Procedure, shortened: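 Agar dilution on Sabouraud agar with caspofungin at 0, 0.5, 1 and 2 per ml. Isolates were subcultured 2 days on CHROMagar. Suspensions of 1×10^6 to 5×10^6 CFU/ml in sterile water were diluted 1,500-fold, and approximately 3 to 15 cells were spread per agar surface. Growth or no growth was scored, with repeated testing.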

Pichia kudriavzevii [15] = experiment: Antimicrobial activity against Candida krusei after 48 hrs by broth microdilution method; type: functional
Candida tropicalis [16] = experiment: Antimicrobial activity against Candida tropicalis after 24 hrs by M27-A3 method; type: functional
Clavispora lusitaniae [17] = experiment: Antimicrobial activity against Candida lusitaniae after 24 hrs by M27-A3 method; type: functional
Candida albicans [18] = experiment: Antimicrobial activity against Candida albicans isolate R after 48 hrs by Etest; type: functional
Procedure, shortened: (§4)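 Etest on RPMI 1640 agar with 2% glucose, performed according to the manufacturer's recommendations.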

Clavispora lusitaniae [19] = experiment: Antimicrobial activity against Candida lusitaniae after 48 hrs by Etest; type: functional
Candida parapsilosis [20] = experiment: Antimicrobial activity against Candida parapsilosis after 48 hrs by Etest; type: functional; details: Lodderomyces parapsilosis
[21] = system: Meyerozyma guilliermondii; experiment: Antimicrobial activity against Candida guilliermondii after 48 hrs by 50% endpoint M27-A2 method; type: functional
Candida albicans [22] = experiment: Antimicrobial activity against Candida albicans isolate S infected in NMRI mouse assessed as decrease in kidney bacterial burden at 6 mg/kg, ip measured on day 4; type: functional, organism-based; design: dose 6 mg/kg
Candida albicans [23] = experiment: Antimicrobial activity against Candida albicans isolate R obtained from urine of patient 38 days after admission by Etest; type: functional
Procedure, shortened: as §4

Candida albicans [24] = experiment: Antimicrobial activity against Candida albicans isolate S at 1 ug/ml grown on Muller-Hinton agar medium after 24 hrs by disk diffusion method; type: functional
Procedure, shortened: as §2

[25] = system: Meyerozyma guilliermondii; experiment: Antimicrobial activity against Candida guilliermondii after 48 hrs by Etest; type: functional
Candida albicans [26] = experiment: Antimicrobial activity against Candida albicans isolate R at 5 ug/ml grown on Muller-Hinton agar medium after 24 hrs by disk diffusion method; type: functional
Procedure, shortened: as §2

Candida albicans [27] = experiment: Antimicrobial activity against Candida albicans after 48 hrs
Candida albicans [28] = experiment: Antimicrobial activity against Candida albicans isolate R at 1 ug/ml grown on Muller-Hinton agar medium after 24 hrs by disk diffusion method; type: functional
Procedure, shortened: as §2

Candida albicans [29] = experiment: Antimicrobial activity against Candida albicans isolate R at 25 ug/ml grown on RPMI 1640 medium after 48 hrs by disk diffusion method; type: functional
Procedure, shortened: as §2

Candida tropicalis [30] = experiment: Antimicrobial activity against Candida tropicalis after 48 hrs by broth microdilution method; type: functional
Candida tropicalis [31] = experiment: Antimicrobial activity against Candida tropicalis after 48 hrs
Pichia kudriavzevii [32] = experiment: Antimicrobial activity against Candida krusei after 48 hrs by 50% endpoint M27-A2 method; type: functional
Candida parapsilosis [33] = experiment: Antimicrobial activity against Candida parapsilosis after 48 hrs by 50% endpoint M27-A2 method; type: functional; details: Lodderomyces parapsilosis
Nakaseomyces glabratus = experiment: Antimicrobial activity against Candida glabrata after 48 hrs by 50% endpoint M27-A2 method; type: functional
Candida albicans [34] = experiment: Antimicrobial activity against Candida albicans isolate R at 1 ug/ml grown on RPMI 1640 medium after 24 hrs by disk diffusion method; type: functional
Procedure, shortened: as §2

Candida albicans [35] = experiment: Antimicrobial activity against Candida albicans obtained from urine of patient 29 days after admission by EUCAST microdilution method; type: functional; details: 696 h
Procedure, shortened: as §1

Candida albicans [36] = experiment: Antimicrobial activity against Candida albicans isolate R at 25 ug/ml grown on Muller-Hinton agar medium after 24 hrs by disk diffusion method; type: functional
Procedure, shortened: as §2

[37] = system: Meyerozyma guilliermondii; experiment: Antimicrobial activity against Candida guilliermondii after 48 hrs by M27-A method
Candida albicans [38] = experiment: Antimicrobial activity against Candida albicans isolate R at 5 ug/ml grown on RPMI 1640 medium after 48 hrs by disk diffusion method; type: functional
Procedure, shortened: as §2

Debaryomyces hansenii = experiment: Antimicrobial activity against Candida famata after 24 hrs by M27-A3 method; type: functional
Pichia kudriavzevii [39] = experiment: Antimicrobial activity against Candida krusei after 48 hrs by Etest; type: functional
Candida albicans [40] = experiment: Antimicrobial activity against Candida albicans isolate C after 48 hrs by EUCAST microdilution method; type: functional
Procedure, shortened: as §1

Candida parapsilosis [41] = experiment: Antimicrobial activity against Candida parapsilosis after 48 hrs by M27-A method; details: Lodderomyces parapsilosis
Candida tropicalis [42] = experiment: Antimicrobial activity against Candida tropicalis after 48 hrs by NCCLS microdilution method; type: functional
Candida albicans [43] = experiment: Antimicrobial activity against Candida albicans isolate R after 48 hrs by microdilution method; type: functional
Procedure, shortened: as §3

`CC[C@H](C)C[C@H](C)CCCCCCCCC(=O)N[C@H]1C[C@@H](O)[C@@H](NCCN)NC(=O)[C@@H]2[C@@H](O)CCN2C(=O)[C@H]([C@H](O)CCN)NC(=O)[C@H]([C@H](O)[C@@H](O)c2ccc(O)cc2)NC(=O)[C@@H]2C[C@@H](O)CN2C(=O)[C@H]([C@@H](C)O)NC1=O` [CASPOFUNGIN] was tested, and the MIC90 (Clavispora lusitaniae [1]) was 1 µg/mL (≈ 0.915 µM), the MIC (Candida albicans [2]) was 1 µg/mL (≈ 0.915 µM) and the “inhibition zone (IZ)” value (Candida albicans [3]) was 24.9 mm. The “inhibition zone (IZ)” value (Candida albicans [4]) was 8.8 mm, the “inhibition zone (IZ)” value (Candida albicans [5]) was 20.6 mm and the MIC (Candida albicans [6]) was 0.25 µg/mL (≈ 0.229 µM). The MIC (Candida albicans [7]) was no more than 0.06 µg/mL, the MIC (Candida albicans [8]) was 1 µg/mL (≈ 0.915 µM) and the MIC90 (Clavispora lusitaniae [9]) was 2 µg/mL (≈ 1.83 µM). For the same compound, the MIC90 (Clavispora lusitaniae [10]) was 1 µg/mL (≈ 0.915 µM), the MIC90 [11] was 1 µg/mL (≈ 0.915 µM) and the MIC90 (Candida albicans [12]) was 0.25 µg/mL (≈ 0.229 µM). For the same compound, the MIC90 (Kluyveromyces marxianus) was 0.015 µg/mL (≈ 0.0137 µM), the “inhibition zone (IZ)” value (Candida albicans [13]) was 6.2 mm and the “growth inhibition (GI)” value (Candida albicans [14]) was “inactive”. For the same compound, the MIC90 (Pichia kudriavzevii [15]) was 2 µg/mL (≈ 1.83 µM), the MIC90 (Candida tropicalis [16]) was 0.06 µg/mL (≈ 0.0549 µM) and the MIC90 (Clavispora lusitaniae [17]) was 0.25 µg/mL (≈ 0.229 µM). The MIC (Candida albicans [18]) was greater than 32 µg/mL, the MIC90 (Clavispora lusitaniae [19]) was 2 µg/mL (≈ 1.83 µM) and the MIC90 (Candida parapsilosis [20]) was 2 µg/mL (≈ 1.83 µM). For the same compound, the MIC90 [21] was 1 µg/mL (≈ 0.915 µM), the Activity (Candida albicans [22]) was “Active” and the MIC (Candida albicans [23]) was greater than 32 µg/mL. The “inhibition zone (IZ)” value (Candida albicans [24]) was 12.1 mm, the MIC90 [25] was greater than 8 µg/mL and the “inhibition zone (IZ)” value (Candida albicans [26]) was 8.8 mm. For the same compound, the MIC90 (Candida albicans [27]) was 0.25 µg/mL (≈ 0.229 µM), the “inhibition zone (IZ)” value (Candida albicans [28]) was 6.1 mm and the “inhibition zone (IZ)” value (Candida albicans [29]) was 11.9 mm. The MIC90 (Candida tropicalis [30]) was 0.25 µg/mL (≈ 0.229 µM), the MIC90 (Candida tropicalis [31]) was 0.5 µg/mL (≈ 0.457 µM) and the MIC90 (Pichia kudriavzevii [32]) was 2 µg/mL (≈ 1.83 µM). For the same compound, the MIC90 (Candida parapsilosis [33]) was 2 µg/mL (≈ 1.83 µM), the MIC90 (Nakaseomyces glabratus) was 1 µg/mL (≈ 0.915 µM) and the “inhibition zone (IZ)” value (Candida albicans [34]) was 6.2 mm. For the same compound, the MIC (Candida albicans [35]) was 0.25 µg/mL (≈ 0.229 µM), the “inhibition zone (IZ)” value (Candida albicans [36]) was 13.4 mm and the MIC90 [37] was greater than 8 µg/mL. The “inhibition zone (IZ)” value (Candida albicans [38]) was 6.2 mm, the MIC90 (Debaryomyces hansenii) was 1 µg/mL (≈ 0.915 µM) and the MIC90 (Pichia kudriavzevii [39]) was 1 µg/mL (≈ 0.915 µM). It also gave an MIC (Candida albicans [40]) of no more than 0.06 µg/mL, an MIC90 (Candida parapsilosis [41]) of 4 µg/mL (≈ 3.66 µM) and an MIC90 (Candida tropicalis [42]) of 0.5 µg/mL (≈ 0.457 µM). For the same compound, the MIC (Candida albicans [43]) was 1 µg/mL (≈ 0.915 µM).
